We go through three compounds from PMC4238785 (British Journal of Clinical Pharmacology, 2014).

One data set relates to CYP2A6. To be noted: [14C]-apremilast, in vitro; cited from earlier work.
The subject of the next data set is OATP1B3. The settings on record: in vitro studies, no reference given; cited from earlier work.
The conditions of data set [1]: acidic conditions; no reference given; cited from earlier work.
Data set [2] is classed as in vivo, human. The essentials:
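Healthy subjects fasted overnight and received a single oral 30 mg test-compound dose in each of three periods. After a 4-day washout, it was followed 5 min later by 600 mg i.v. inducer over 30 min. Then 600 mg oral inducer daily on days 7–21, co-dosed on day 20. Plasma (predose–48 h) was citric-acid stabilised, extracted with MTBE and run by achiral LC-MS. Ratios: ANOVA of log values, geometric-mean 90% CI.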

The format of data set [3] is in vivo, human. To be noted: for Tmax / Vd/F: male, human, plasma, po. The procedure, abridged:
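Healthy subjects received a single oral 20 mg test-compound dose with 240 ml water after an overnight fast, continued to 4 h. Period 2, after a 5−7 day washout: CYP3A4 inhibitor 400 mg orally once daily for 7 days, co-dosed on day 5. Plasma was sampled predose–72 h, acidified (citrate, pH 1.5) and run by chiral LC-MS. Ratios: ANOVA (log values, period and subject effects), least-square geometric means, 90% CI.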

The test system of the next data set is CYP3A4. To be noted: [14C]-apremilast, in vitro; cited from earlier work.
The next data set deals with MDR1. The settings on record: in vitro studies, no reference given; cited from earlier work.
For another data set, the system named is CYP1A2. To be noted: [14C]-apremilast, in vitro; cited from earlier work.
In a further data set the test system is OATP1B1. The settings on record: in vitro studies, no reference given; cited from earlier work.
For data set [4] the following is noted: cited from earlier work.
The conditions of data set [5]: midazolam with rifampicin; cited from earlier work.
The mark [6] stands for this setting: multiple oral doses of rifampicin vs apremilast alone.
Where [7] appears, read: with i.v. rifampicin vs apremilast 30 mg alone, least-square geometric means.
[8] abbreviates: apremilast 20 mg with ketoconazole 400 mg once daily vs alone.
The mark [9] stands for this setting: apremilast given with ketoconazole vs alone.
The mark [10] stands for this setting: with ketoconazole vs apremilast 20 mg alone, least-square geometric means.

Like-named read-outs stand apart in the source and are kept apart here. Where only a bound is given, the exact number is not on record here.

In the case of `CCOc1cc([C@@H](CS(C)(=O)=O)N2C(=O)c3cccc(NC(C)=O)c3C2=O)ccc1OC` [apremilast], the “rate of metabolism by CYP isoform” value with CYP2A6 was “lower rates of metabolism”; in the data set with CYP3A4 it was “high rate”; in the data set on CYP1A2, “lower rates of metabolism”. Besides, the transporter substrate entry with OATP1B3 is “not a substrate”; in the data set on MDR1, “is a MDR1 substrate”; in the data set with OATP1B1, “not a substrate”. In data set [1], the stability result is “stable”. The “increase in Cmax” value in data set [2] (after i.v. rifampicin vs apremilast alone) is listed as 13%. For the same compound, the CL/F in [2] (apremilast 30 mg single oral dose alone, n = 21, arithmetic mean (SD)) is 10.0 (3.02) l h^−1; in data set [3] (apremilast 20 mg single oral dose alone, n = 18, arithmetic mean (SD)) it was 10.2 (3.5) l h^−1. For the same compound, the Tmax in data set [2] (apremilast 30 mg single oral dose alone, n = 21, median (range)) is 2.0 (0.5–5.0) h; in [2] (both, human, plasma, oral), 1.25 h; in data set [2] (both, human, plasma, po) it was 1 h; in data set [2] (both, human, plasma, po, 30 mg), 2 h; in data set [3], 4 h; in data set [3] (20 mg), 2.5 h. The Vd/F (in general, the volume of distribution divided by bioavailability) in data set [2] (both, human, plasma, oral) came to 115 L; in data set [2] (both, human, plasma, po), 342 L; in [2] (both, human, plasma, po, 30 mg), 119 L; in data set [3] it was 84 L; in [3] (20 mg) it was 111 L. Besides, the half-life (in general, the time in which the quantity being followed falls by half) in data set [2] (both, human, plasma, po) is 6.31 h; in data set [2] (both, human, plasma, po, 30 mg) it was 8.2 h. Besides, the “decrease of Cmax” value in [2] (setting [6]) was “approximately 43%”. The “decrease of mean AUC(0,∞)” value in data set [2] (setting [6]) is on record as “≈ 72%”. Also, in data set [2] (setting [6]), the “increase of apremilast clearance” value is given as “≈ 3.6 fold”. Further, the “AUC(0,∞) Ratio (90% CI)” value in data set [2] (setting [7]) is given as 95.71 (88.0, 104.1) %; in [3] (setting [10]), 136.4 (126.2, 147.5) %. For the same compound, the “Cmax Ratio (90% CI)” value is reported as 113.1 (103.2, 123.9) % in data set [2] (setting [7]) and 104.9 (92.2, 119.3) % in data set [3] (setting [10]). The “fraction of apremilast excreted unchanged in the urine” value in data set [3] (KETO study, overall) is less than 5%. Also, the “increase of AUC(0,∞) by ketoconazole” value in [3] (setting [8]) was “≈ 36%”. In data set [3] (setting [8]), the “increase of Cmax by ketoconazole” value is on record as 5%. The “change in renal clearance” value in data set [3] (setting [9]) was “no meaningful change”. The “increase in the percentage of urinary excretion” value in [3] (setting [9]) is “approximately 36%”. Further, in data set [3] (setting [10]), the “CL/F Ratio (90% CI)” value was 73.3 (67.8, 79.2) %. In addition, in data set [3] (setting [10]), the “Vz/F Ratio (90% CI)” value was 77.5 (69.8, 86.1) %. For the same compound, in data set [3] (setting [10]), the “t1/2 Ratio (90% CI)” value was 106.5 (100.3, 112.7) %. The “dose excreted unchanged in urine” value in data set [4] was 3%.

In the case of `CCOc1cc(C(CS(C)(=O)=O)N2C(=O)c3cccc(N)c3C2=O)ccc1OC` (stereo not drawn) [CC-10055], in data set [3] (KETO study), the concentrations in urine entry is reported as “no detectable concentrations” and the “overall metabolite to parent ratios in plasma” value is no more than 5%.

Consider `Cc1ncc2n1-c1ccc(Cl)cc1C(c1ccccc1F)=NC2` [midazolam], for which, in data set [5], the “exposure relative to administration alone” value is given as 4%.
